Measurements published in ChEMBL document CHEMBL3272204, “Products from furans. 1. Sunthesis and anticoccidial and antimicrobial activity of 5-amino-5,6-dihydro-6-methoxy-2-methyl-2-(4'-biphenylyl)-2H-pyran-3(4H)-ones and related compounds” (1976).
≈ marks a conversion by molar mass, not a printed value. Calls of active or inactive are those of the source. The rule behind the calls is not given here.

Key:
[1] = system: Staphylococcus; experiment: Antibacterial activity against penicillin-sensitive Staphylococcus pyogenes assessed as growth inhibition after 24 hrs; assay type: functional
Method in brief: (§1)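 Halving (twofold) serial dilutions of compound in nutrient broth, in vitro. Incubated 24 hr at 37°. Value reported is the lowest concentration that inhibited growth.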

[2] = system: Staphylococcus; experiment: Antibacterial activity against penicillin-resistant Staphylococcus pyogenes assessed as growth inhibition after 24 hrs; assay type: functional; method in brief: as §1
[3] = system: Enterococcus faecalis; experiment: Antibacterial activity against Streptococcus faecalis assessed as growth inhibition after 24 hrs; assay type: functional
Method in brief: (§2)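 Twofold serial dilutions in nutrient broth. The minimum concentration inhibiting visible growth was read after 24 hr incubation at 37°.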

[4] = (§3) Antibacterial activity against Salmonella pullorum assessed as growth inhibition after 24 hrs; assay type: functional, Salmonella enterica subsp. enterica serovar Pullorum; method in brief: as §2
[5] = system: Pseudomonas aeruginosa; experiment: Antibacterial activity against Pseudomonas aeruginosa assessed as growth inhibition after 24 hrs; assay type: functional; method in brief: as §2
[6] = system: Escherichia coli; experiment: Antibacterial activity against Escherichia coli 198 assessed as growth inhibition after 24 hrs; assay type: functional; method in brief: as §2
[7] = system: Klebsiella aerogenes; experiment: Antibacterial activity against Aerobacter aerogenes assessed as growth inhibition after 24 hrs; assay type: functional; method in brief: as §2
[8] = system: Proteus vulgaris; experiment: Antibacterial activity against Proteus vulgaris assessed as growth inhibition after 24 hrs; assay type: functional; method in brief: as §2
[9] = system: Klebsiella pneumoniae; experiment: Antibacterial activity against Klebsiella pneumoniae assessed as growth inhibition after 24 hrs; assay type: functional; method in brief: as §2
[10] = system: Serratia marcescens; experiment: Antibacterial activity against Serratia marcescens assessed as growth inhibition after 24 hrs; assay type: functional; method in brief: as §2
[11] = system: Candida albicans; experiment: Antifungal activity against Candida albicans assessed as growth inhibition after 5 days at 37 degC; assay type: functional
Method in brief: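 Twofold serial dilutions in Sabouraud broth. The minimum inhibitory concentration was read after 5 days at 37°.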

[12] = system: Nannizzia gypsea; experiment: Antifungal activity against Microsporum gypseum assessed as growth inhibition after 10 days at 28 degC; assay type: functional
Method in brief: (§4)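 Twofold serial dilutions in Sabouraud broth. The minimum inhibitory concentration was read after 10 days at 28°.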

[13] = system: Salmonella enterica subsp. enterica serovar Pullorum; experiment: as §3; assay type: functional; method in brief: as §2
[14] = Antifungal activity against Trichophyton granulosum assessed as growth inhibition after 10 days at 28 degC; assay type: functional; settings: Trichophyton mentagrophytes var. granulosum; method in brief: as §4
[15] = system: Eimeria tenella; experiment: Anticoccidal activity against Eimeria tenella assessed as improved weight gain and mortality in chicken relative to noninfected control; assay type: functional, organism-based
Method in brief: (§5)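 Chickens with experimental coccidiosis received compound orally in the diet at 0.05%, starting 1 day before infection. Efficacy was judged 6 days later from survival and weight gain.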

[16] = system: Eimeria acervulina; experiment: Anticoccidal activity against Eimeria acervulina assessed as improved weight gain and mortality in chicken relative to noninfected control; assay type: functional, organism-based; method in brief: as §5
[17] = system: Eimeria tenella; experiment: Anticoccidal activity against Eimeria tenella assessed as improved weight gain in chicken at 0.05%, po; assay type: functional, organism-based; method in brief: as §5
[18] = system: Eimeria acervulina; experiment: Anticoccidal activity against Eimeria acervulina assessed as improved weight gain in chicken; assay type: functional, organism-based; method in brief: as §5
[19] = Staphylococcus, 24 h, read-out: MIC
[20] = Enterococcus faecalis, 24 h, read-out: MIC
[21] = Salmonella enterica, 24 h, read-out: MIC
[22] = Pseudomonas aeruginosa, 24 h, read-out: MIC
[23] = Escherichia coli, 198, 24 h, read-out: MIC
[24] = Klebsiella aerogenes, 24 h, read-out: MIC
[25] = Proteus vulgaris, 24 h, read-out: MIC
[26] = Klebsiella pneumoniae, 24 h, read-out: MIC
[27] = Serratia marcescens, 24 h, read-out: MIC
[28] = Nannizzia gypsea, 240 h, read-out: MIC

COC1OC(C)(c2ccc(-c3ccccc3)cc2)C(=O)CC1N(C)C (stereo in doubt; 2a) [listing 1 of 2 here]
MIC [1, 19]: 3.2 µg/mL (≈ 9.43 µM) | MIC [2, 19]: 3.2 µg/mL (≈ 9.43 µM) | MIC [3, 20]: 3.2 µg/mL (≈ 9.43 µM) | MIC [4, 21]: 3.2 µg/mL (≈ 9.43 µM) | MIC [5, 22]: 3.2 µg/mL (≈ 9.43 µM) | MIC [6, 23]: 3.2 µg/mL (≈ 9.43 µM) | MIC [7, 24]: 3.2 µg/mL (≈ 9.43 µM) | MIC [8, 25]: 3.2 µg/mL (≈ 9.43 µM) | MIC [9, 26]: 3.2 µg/mL (≈ 9.43 µM) | MIC [10, 27]: 3.2 µg/mL (≈ 9.43 µM) | MIC ([11]; Candida albicans, 120 h, read-out: MIC): 16 µg/mL (≈ 47.1 µM) | MIC [12, 28]: 4 µg/mL (≈ 11.8 µM)

COC1OC(C)(c2ccc(-c3ccccc3)cc2)C(O)CC1N(C)C (single isomer, unassigned; isomer 1)
MIC [1]: inactive | MIC [2]: inactive | MIC [3]: inactive | MIC [13]: inactive | MIC [5]: inactive | MIC [6]: inactive | MIC [7]: inactive | MIC [8]: inactive | MIC [9]: inactive | MIC [10]: inactive | MIC [11]: inactive | MIC [12]: inactive | MIC [14]: inactive | Activity [15]: Active | Activity [16]: Active

COC1C=CC(=O)C(C)(c2ccc(-c3ccccc3)cc2)O1 (single isomer, unassigned; isomer 1)
MIC [1]: 6.2 µg/mL (≈ 21.1 µM) | MIC [2]: 6.2 µg/mL (≈ 21.1 µM) | MIC [3]: 6.2 µg/mL (≈ 21.1 µM) | MIC [4]: 6.2 µg/mL (≈ 21.1 µM) | MIC [5]: 6.2 µg/mL (≈ 21.1 µM) | MIC [6]: 6.2 µg/mL (≈ 21.1 µM) | MIC [7]: 6.2 µg/mL (≈ 21.1 µM) | MIC [8]: 6.2 µg/mL (≈ 21.1 µM) | MIC [9]: 6.2 µg/mL (≈ 21.1 µM) | MIC [10]: 6.2 µg/mL (≈ 21.1 µM) | MIC [11]: 16 µg/mL (≈ 54.4 µM) | MIC [12]: 2 µg/mL (≈ 6.79 µM)

COC1OC(C)(c2ccc(-c3ccccc3)cc2)C(O)CC1N1CCOCC1 (centres undefined)
MIC [1]: inactive | MIC [2]: inactive | MIC [3]: inactive | MIC [13]: inactive | MIC [5]: inactive | MIC [6]: inactive | MIC [7]: inactive | MIC [8]: inactive | MIC [9]: inactive | MIC [10]: inactive | MIC [11]: inactive | MIC [12]: inactive | MIC [14]: inactive | Activity [17]: inactive

COC1OC(C)(c2ccc(-c3ccccc3)cc2)C(=O)CC1N(C)C (stereo in doubt; 2a) [listing 2 of 2 here]
MIC [14]: 8 µg/mL (≈ 23.6 µM) | Activity [15]: Active | Activity [16]: Active

COC1OC(C)(c2ccc(-c3ccccc3)cc2)C(=O)CC1N(C)C (single isomer, unassigned; isomer 1)
MIC [1]: 6.2 µg/mL (≈ 18.3 µM) | MIC [2]: 6.2 µg/mL (≈ 18.3 µM) | MIC [3]: 6.2 µg/mL (≈ 18.3 µM) | MIC [4]: 6.2 µg/mL (≈ 18.3 µM) | MIC [5]: 6.2 µg/mL (≈ 18.3 µM) | MIC [6]: 6.2 µg/mL (≈ 18.3 µM) | MIC [7]: 6.2 µg/mL (≈ 18.3 µM) | MIC [8]: 6.2 µg/mL (≈ 18.3 µM) | MIC [9]: 6.2 µg/mL (≈ 18.3 µM) | MIC [10]: 6.2 µg/mL (≈ 18.3 µM) | MIC [11]: 16 µg/mL (≈ 47.1 µM) | MIC [12]: 8 µg/mL (≈ 23.6 µM)

COC1OC(C)(c2ccc(-c3ccccc3)cc2)C(O)CC1N(C)C (stereo in doubt; 3a)
MIC [1]: inactive | MIC [2]: inactive | MIC [3]: inactive | MIC [13]: inactive | MIC [5]: inactive | MIC [6]: inactive | MIC [7]: inactive | MIC [8]: inactive | MIC [9]: inactive | MIC [10]: inactive | MIC [11]: inactive | MIC [12]: inactive | MIC [14]: inactive | Activity [15]: Active | Activity [16]: Active

COC1OC(C)(c2ccc(-c3ccccc3)cc2)C(=O)CC1N1CCN(C)CC1 (centres undefined)
MIC [1, 19]: 6.2 µg/mL (≈ 15.7 µM) | MIC [2, 19]: 6.2 µg/mL (≈ 15.7 µM) | MIC [3, 20]: 6.2 µg/mL (≈ 15.7 µM) | MIC [4, 21]: 6.2 µg/mL (≈ 15.7 µM) | MIC [5, 22]: 6.2 µg/mL (≈ 15.7 µM) | MIC [6, 23]: 6.2 µg/mL (≈ 15.7 µM) | MIC [7, 24]: 6.2 µg/mL (≈ 15.7 µM) | MIC [8, 25]: 6.2 µg/mL (≈ 15.7 µM) | MIC [9, 26]: 6.2 µg/mL (≈ 15.7 µM) | MIC [10, 27]: 6.2 µg/mL (≈ 15.7 µM) | MIC [12, 28]: 3.2 µg/mL (≈ 8.11 µM) | MIC [14]: 1.6 µg/mL (≈ 4.06 µM) | Activity [17]: inactive | Activity [16]: Active

CNC1CC(=O)C(C)(c2ccc(-c3ccccc3)cc2)OC1OC (centres undefined)
MIC [1, 19]: 0.8 µg/mL (≈ 2.46 µM) | MIC [2, 19]: 0.8 µg/mL (≈ 2.46 µM) | MIC [3, 20]: 0.8 µg/mL (≈ 2.46 µM) | MIC [4, 21]: 0.8 µg/mL (≈ 2.46 µM) | MIC [5, 22]: 0.8 µg/mL (≈ 2.46 µM) | MIC [6, 23]: 0.8 µg/mL (≈ 2.46 µM) | MIC [7, 24]: 0.8 µg/mL (≈ 2.46 µM) | MIC [8, 25]: 0.8 µg/mL (≈ 2.46 µM) | MIC [9, 26]: 0.8 µg/mL (≈ 2.46 µM) | MIC [10, 27]: 0.8 µg/mL (≈ 2.46 µM) | Activity [15]: Active | Activity [18]: inactive
